Measurements as given in ChEMBL document CHEMBL3120138, “Glucocorticoid receptor modulators informed by crystallography lead to a new rationale for receptor selectivity, function, and implications for structure-based design” (J Med Chem, 2014).

Experiments:
[1] = Antiinflammatory activity in human CCD-39SK cells assessed as inhibition of IL-1beta-induced IL-6 production incubated for 60 mins prior to IL-1beta induction measured after 24 hrs; format: functional, cell-based
How it was run: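 CCD-39SK fibroblasts (20 000/well) were grown in MEM with 2% charcoal/dextran-treated FBS. Cells were pretreated with compound for 60 min, then stimulated with rhIL-1β (1 ng/mL final) for 24 h at 37 °C. IL-6 in clarified supernatant was measured. […] Ten-point half-log dilutions were used, each in triplicate.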

Progesterone receptor = biological target: T1, Progesterone receptor (Homo sapiens, UniProt P06401); test: Displacement of [3H]-methyltrienolone from human progesterone receptor expressed in HEK293 cells; format: cell-based
T1 sequence (P06401 whole entry): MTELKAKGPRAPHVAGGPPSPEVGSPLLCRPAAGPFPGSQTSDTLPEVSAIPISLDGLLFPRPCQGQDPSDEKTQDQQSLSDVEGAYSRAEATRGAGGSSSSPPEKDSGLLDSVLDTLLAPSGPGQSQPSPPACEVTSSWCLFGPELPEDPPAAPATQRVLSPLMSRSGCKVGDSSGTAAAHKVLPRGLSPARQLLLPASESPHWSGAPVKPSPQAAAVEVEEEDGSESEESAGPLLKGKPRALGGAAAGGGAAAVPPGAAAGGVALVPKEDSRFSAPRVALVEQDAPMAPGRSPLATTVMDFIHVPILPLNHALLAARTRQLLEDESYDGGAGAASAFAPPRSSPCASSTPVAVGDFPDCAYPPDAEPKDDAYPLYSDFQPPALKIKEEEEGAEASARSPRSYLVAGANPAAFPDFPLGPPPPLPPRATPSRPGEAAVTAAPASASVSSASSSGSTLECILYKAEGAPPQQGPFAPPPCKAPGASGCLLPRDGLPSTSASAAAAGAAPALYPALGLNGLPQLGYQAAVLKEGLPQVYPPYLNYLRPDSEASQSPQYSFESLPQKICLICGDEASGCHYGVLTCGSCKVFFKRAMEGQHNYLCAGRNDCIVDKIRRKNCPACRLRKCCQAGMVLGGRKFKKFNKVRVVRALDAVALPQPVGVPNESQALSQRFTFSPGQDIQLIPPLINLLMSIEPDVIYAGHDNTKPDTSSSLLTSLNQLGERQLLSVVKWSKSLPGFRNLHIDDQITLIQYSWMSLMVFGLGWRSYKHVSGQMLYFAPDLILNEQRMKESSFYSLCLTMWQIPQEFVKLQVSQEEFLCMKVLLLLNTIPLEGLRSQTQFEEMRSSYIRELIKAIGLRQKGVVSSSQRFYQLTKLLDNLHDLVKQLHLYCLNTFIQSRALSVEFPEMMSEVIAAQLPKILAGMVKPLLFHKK
How it was run: (§1)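 Competition binding used lysates of HEK293 cells overexpressing the human receptor. The tracer was ³H-aldosterone for MR and ³H-methyltrienolone for PR. Competitor was tested from 0.01 nM to 10 μM. IC50 was converted to Ki by Cheng–Prusoff. Values are means of at least three experiments, each run in triplicate.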

[2] = biological target: T2, Mineralocorticoid receptor (Homo sapiens, UniProt P08235); test: Displacement of [3H]-aldosterone from human mineralocorticoid receptor expressed in HEK293 cells; format: cell-based; how it was run: as §1
T2 sequence (P08235 whole entry): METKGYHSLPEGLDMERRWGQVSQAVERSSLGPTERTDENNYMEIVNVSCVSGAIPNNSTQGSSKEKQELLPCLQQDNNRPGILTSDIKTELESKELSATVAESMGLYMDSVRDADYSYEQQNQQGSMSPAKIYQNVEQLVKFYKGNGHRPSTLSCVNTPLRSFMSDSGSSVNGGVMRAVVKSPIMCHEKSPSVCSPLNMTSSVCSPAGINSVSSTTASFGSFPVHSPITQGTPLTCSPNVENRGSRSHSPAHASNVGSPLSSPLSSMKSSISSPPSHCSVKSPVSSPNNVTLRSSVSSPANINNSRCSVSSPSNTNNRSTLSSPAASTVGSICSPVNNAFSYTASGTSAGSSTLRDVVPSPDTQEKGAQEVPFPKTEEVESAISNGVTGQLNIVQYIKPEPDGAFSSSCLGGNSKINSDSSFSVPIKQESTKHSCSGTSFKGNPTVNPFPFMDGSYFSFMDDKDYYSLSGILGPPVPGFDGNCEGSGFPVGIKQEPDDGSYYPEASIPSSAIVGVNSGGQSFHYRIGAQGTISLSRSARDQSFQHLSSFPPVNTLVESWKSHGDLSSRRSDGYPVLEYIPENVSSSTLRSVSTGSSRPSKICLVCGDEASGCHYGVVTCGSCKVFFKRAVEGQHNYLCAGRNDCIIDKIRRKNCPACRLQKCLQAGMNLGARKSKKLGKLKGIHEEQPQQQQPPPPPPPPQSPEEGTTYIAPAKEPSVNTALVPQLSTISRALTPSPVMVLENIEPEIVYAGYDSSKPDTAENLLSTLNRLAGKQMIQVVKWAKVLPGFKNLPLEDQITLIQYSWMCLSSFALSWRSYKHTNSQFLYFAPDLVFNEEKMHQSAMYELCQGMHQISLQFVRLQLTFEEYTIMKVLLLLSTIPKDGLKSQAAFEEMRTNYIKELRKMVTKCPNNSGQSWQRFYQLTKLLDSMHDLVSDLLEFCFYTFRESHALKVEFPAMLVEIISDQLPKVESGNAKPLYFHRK

Glucocorticoid receptor = biological target: T3, Glucocorticoid receptor (Homo sapiens, UniProt P04150); test: Displacement of [3H]-dexamethasone from human glucocorticoid receptor expressed in HEK293 cells; format: cell-based
T3 sequence (P04150 whole entry): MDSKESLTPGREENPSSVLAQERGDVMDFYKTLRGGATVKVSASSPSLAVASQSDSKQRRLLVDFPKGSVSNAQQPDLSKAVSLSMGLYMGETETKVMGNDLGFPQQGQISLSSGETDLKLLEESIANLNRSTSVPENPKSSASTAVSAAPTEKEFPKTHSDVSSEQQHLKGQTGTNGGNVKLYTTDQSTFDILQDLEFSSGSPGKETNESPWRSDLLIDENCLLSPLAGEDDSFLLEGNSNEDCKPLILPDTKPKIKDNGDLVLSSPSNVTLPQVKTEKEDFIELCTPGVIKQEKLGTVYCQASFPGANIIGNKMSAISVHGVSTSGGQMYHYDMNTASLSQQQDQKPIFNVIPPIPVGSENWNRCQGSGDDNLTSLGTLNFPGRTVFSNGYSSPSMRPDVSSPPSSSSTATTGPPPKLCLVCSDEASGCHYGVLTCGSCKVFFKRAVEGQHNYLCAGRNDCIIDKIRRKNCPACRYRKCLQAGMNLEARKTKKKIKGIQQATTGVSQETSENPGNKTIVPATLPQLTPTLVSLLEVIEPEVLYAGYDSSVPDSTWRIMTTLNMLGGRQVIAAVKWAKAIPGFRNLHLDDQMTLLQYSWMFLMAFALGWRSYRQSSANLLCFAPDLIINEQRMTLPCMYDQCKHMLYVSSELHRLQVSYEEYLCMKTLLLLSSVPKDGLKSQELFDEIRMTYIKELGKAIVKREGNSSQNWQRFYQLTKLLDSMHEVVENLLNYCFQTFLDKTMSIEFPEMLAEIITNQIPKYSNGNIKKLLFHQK

Row | SMILES | IC50 [1] | Ki (Progesterone receptor) | Ki [2] | Ki (Glucocorticoid receptor)
1 | CC/C(=C1/c2ccccc2COc2ccccc21)c1cccc(NS(C)(=O)=O)c1 | 4.8 nM | 15.5 nM | 0.967 nM | 0.146 nM
2 | C/C(=C1/c2ccccc2COc2ccccc21)c1cccc(NS(C)(=O)=O)c1 | 9.32 nM | 6.17 nM | 0.342 nM | 0.257 nM
3 | CS(=O)(=O)Nc1cccc(C=C2c3ccccc3CCc3ccccc32)c1 | 75.9 nM | 99 nM | 2.48 nM | 0.226 nM
4 | CC/C(=C1\c2ccccc2OCc2cccc(OC)c21)c1cccc(NS(C)(=O)=O)c1 | 4.38 nM | 26.8 nM | 6.1 nM | 0.268 nM
